Tested on: human FXa
Assay: In vitro neutralization of anti-FXa activity by protamine
Assay type: biochemical
Conditions: sample at 25 x IC50, protamine 0 to 90 μg/ml
Summary of the method: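 Human plasma is combined with a fixed test-compound stock set per construct and protamine chloride in PBS (0 to 90 μg/ml solutions), then held 5 min at room temperature. The mixture then goes into the chromogenic anti-FXa assay: human FXa for 4 min at room temperature, S-2765 substrate, and A405 read continuously for 5 min.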

In the case of `CO[C@H]1O[C@H](COS(=O)(=O)O)[C@@H](O[C@@H]2O[C@@H](C(=O)O)[C@@H](O[C@H]3O[C@H](COS(=O)(=O)O)[C@@H](O[C@@H]4O[C@H](C(=O)O)[C@@H](O[C@H]5O[C@H](COS(=O)(=O)O)[C@@H](O)[C@H](O)[C@H]5NS(=O)(=O)O)[C@H](O)[C@H]4O)[C@H](OS(=O)(=O)O)[C@H]3NS(=O)(=O)O)[C@H](O)[C@H]2OS(=O)(=O)O)[C@H](O)[C@H]1NS(=O)(=O)O` [Fondaparinux], the “neutralization of anti-FXa activity by protamine in vitro” value is reported as “completely insensitive”.

Reference: paper PMC6231235 (Science translational medicine, 2017)
